Bioassay records: PubChem BioAssay, several laboratories
An excerpt weighted towards active compounds, which were near 2.9% of everything screened.
beta cell repl: inducers of beta-cell replication in MIN6 cells; hit rate 0.29% among 330,000; proliferation, % at 10 µM; AID 2380; MIN6 cells proliferation, ATPlite luminescence, 48 h; cells starved in 0.2% serum; 100% = growth in 10% serum;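 active means compounds whose signal lies at least 3.5 SD above the mean of all wells on their plate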;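 further: 0% = DMSO-treated cells in low-serum medium and 100% = 10% serum control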
T cruzi inh: T. cruzi replication inhibition; inhibition, % (concentration not given with the values); T. cruzi beta-gal in NIH3T3, luminescence, 90 h; hit rate 1.4% among 300,000;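 active means mean inhibition across valid replicates above about 55%, limit read from the data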;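 further: signal also drops with host cell toxicity which is not excluded here; 0% = plate median of DMSO wells and 100% = zero luminescence signal; higher percent means less beta-gal luminescence so fewer parasites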
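Incubation – ≥90 h infection period, 3 h prior cell attachment · System – NIH/3T3 fibroblasts plus reporter T. cruzi · Doses – compound pinned at 50 nL/well, DMSO · Read-out basis – percent inhibition of parasite-derived β-gal signal · Signal – luminescent β-galactosidase signal after 60 min lysis · Also added – 5000 T. cruzi trypomastigotes/well · Medium – Low-serum DMEM with 2% FBS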
Rev-erbA mod: modulates human Rev-erb alpha binding to DNA. P20393. Rev-erbα–FITC-DNA binding, fluorescence polarization, 90 min. activity, % at 10 µM. hit rate 0.79% among 370,000;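 active means activity above about 14%, limit read from the data; passing the limit was not always enough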;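 further: 0% = DMSO wells with 35 nM protein and 100% = DMSO wells with 750 nM protein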
Target sequence (P20393 whole entry, looked up): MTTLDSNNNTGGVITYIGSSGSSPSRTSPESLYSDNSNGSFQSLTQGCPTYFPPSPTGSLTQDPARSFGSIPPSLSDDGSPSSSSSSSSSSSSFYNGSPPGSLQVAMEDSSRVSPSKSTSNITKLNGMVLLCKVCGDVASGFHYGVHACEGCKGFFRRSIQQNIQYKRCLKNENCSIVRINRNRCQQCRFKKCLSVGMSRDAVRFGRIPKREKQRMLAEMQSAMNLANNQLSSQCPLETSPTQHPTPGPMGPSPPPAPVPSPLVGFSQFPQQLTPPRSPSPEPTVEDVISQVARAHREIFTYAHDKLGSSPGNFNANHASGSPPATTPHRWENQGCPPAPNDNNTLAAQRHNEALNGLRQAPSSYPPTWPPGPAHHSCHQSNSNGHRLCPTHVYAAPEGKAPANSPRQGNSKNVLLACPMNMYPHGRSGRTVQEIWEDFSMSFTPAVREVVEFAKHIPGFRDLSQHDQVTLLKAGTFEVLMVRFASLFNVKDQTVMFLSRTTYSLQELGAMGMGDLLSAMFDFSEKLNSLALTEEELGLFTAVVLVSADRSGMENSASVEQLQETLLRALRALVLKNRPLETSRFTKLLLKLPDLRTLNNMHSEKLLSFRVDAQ
hiPSC survival: hiPSC single-cell survival enhancement; survival enhancement, % at 20 µM; ATPlite luminescence; 100% = ROCK inhibitor wells, 0% = DMSO; AID 602274; hit rate 0.044% among 360,000; in the data active means survival enhancement above about 18%;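 further: cells exposed to compounds for 16 hours before the ATP read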
H9c2 TAG inh: reduces triacylglycerol accumulation in H9c2 cells; Nile Red lipid (TAG) fluorescence; cells loaded with 200 µM oleic acid; inhibition, % at 12.5 µM; hit rate 0.66% among 230,000; AID 651582;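 active means pattern-corrected inhibition of lipid staining of at least 50% with the nuclear-stain viability signal not falling by more than 50%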;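 further: 0% = DMSO wells and 100% = triacsin C control wells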
PG9 Ab binder: PG9 antibody binding by small molecule; AID 624416; TR-FRET gp120-PG9 antibody binding; hit rate 0.43% among 360,000; inhibition, % at 6.7 µM; in the data active means inhibition above about 8.5%
The depositor's hits bear a star.

Results for COc1ccc(C(C(=O)NC2CCCCC2)N(C(=O)CCl)c2ccc(Cl)cc2)cc1 (centres undefined) ?
beta cell repl: -5.5; T cruzi inh: 56.5*; hiPSC survival: -2.0

Results for O=C(NC1CCCCC1)C(c1ccccc1F)N(Cc1ccco1)C(=O)Cn1nnc2ccccc21 (centres undefined) ?
beta cell repl: 3.4; T cruzi inh: 20.0; Rev-erbA mod: 4.0; hiPSC survival: -1.9; PG9 Ab binder: -0.4

How did COc1ccc(CNC(=O)CC[C@H]2O[C@@H](n3cc(C)c(=O)[nH]c3=O)C[C@@H]2O)cc1 do in these assays?
Rev-erbA mod: 5.2; hiPSC survival: 1.7; PG9 Ab binder: 0.1

How did COc1cc(NC(=O)CSc2nc3ccccc3cc2C)c(C(=O)O)cc1OC do in these assays?
beta cell repl: 0.0; T cruzi inh: -23.6; Rev-erbA mod: -3.5; hiPSC survival: 0.2; PG9 Ab binder: -2.3

What do the screens show for `CC(C)(C)c1cc(Cl)ccc1OCCOCCN1CCCC1`?
beta cell repl: -4.4; T cruzi inh: 47.3; Rev-erbA mod: -7.9; hiPSC survival: -0.1; H9c2 TAG inh: 15.3; PG9 Ab binder: 0.6

What do the screens show for `CCOC(=O)c1c(CN2CCN(C)CC2)n(-c2ccccc2)c2cc(Br)c(O)cc12`?
beta cell repl: -6.0; T cruzi inh: -6.5; Rev-erbA mod: -3.8; hiPSC survival: -0.3; H9c2 TAG inh: 10.8; PG9 Ab binder: 1.9

How did CCOc1ccc(NC(=O)C(C)Oc2ccccc2C(=O)Nc2ccc(C)c(Cl)c2)cc1 (centres undefined) do in these assays?
beta cell repl: -6.1; T cruzi inh: 72.0*; Rev-erbA mod: 0.2; hiPSC survival: 0.3; PG9 Ab binder: 2.2

What do the screens show for `Cc1sc(-c2ccccn2)nc1OC(=O)c1ccc(Cl)c(Cl)c1`?
beta cell repl: -4.8; T cruzi inh: -6.5; Rev-erbA mod: 9.8; hiPSC survival: 19.4*; H9c2 TAG inh: 4.9; PG9 Ab binder: -0.7

How did COc1ccc(/C=C/C(=O)NC(=S)NNC(=O)c2cnccn2)cc1 do in these assays?
beta cell repl: -1.9; T cruzi inh: 64.6*; Rev-erbA mod: -5.2; hiPSC survival: -0.6; H9c2 TAG inh: 12.9; PG9 Ab binder: 0.3

What do the screens show for `COc1ccc(OC)c(S(=O)(=O)Nc2ccc(O)c(Sc3ncn[nH]3)c2)c1`?
beta cell repl: -0.1; T cruzi inh: -13.3; Rev-erbA mod: 0.5; hiPSC survival: -1.6

How did CN(Cc1ccccc1)C(=O)OCc1cn(Cc2cc(F)ccc2F)nn1 do in these assays?
Rev-erbA mod: 2.2

How did OCCN1CCN(c2nc(-c3ccccc3)c3cc(Br)ccc3n2)CC1 do in these assays?
beta cell repl: -6.0; T cruzi inh: 45.3; Rev-erbA mod: -1.9; hiPSC survival: 0.9; PG9 Ab binder: 8.7*

What do the screens show for `CCc1c(C(=O)Nc2ccc(OC)cc2)[nH]c(C)c1C(C)=O`?
beta cell repl: -2.8; T cruzi inh: -6.8; Rev-erbA mod: -4.1; hiPSC survival: 21.7*; H9c2 TAG inh: -52.1; PG9 Ab binder: 0.7

Results for Cc1ccc2oc(=O)c3cnn(CC(=O)NCCc4ccsc4)c3c2c1 ?
beta cell repl: -1.2; T cruzi inh: -1.0; Rev-erbA mod: 10.1; hiPSC survival: 0.4; H9c2 TAG inh: 2.2; PG9 Ab binder: 22.5*

What do the screens show for `Cc1cccc(N(C)S(=O)(=O)c2ccc3[nH]cc(C(=O)N4CCOCC4)c(=O)c3c2)c1`?
beta cell repl: 0.3; T cruzi inh: -7.2; Rev-erbA mod: -1.2; hiPSC survival: -2.7; H9c2 TAG inh: 7.3; PG9 Ab binder: 3.9

What do the screens show for `COc1cc2c(cc1OC)C(c1cc(Br)ccc1F)N(C(=O)CCl)CC2` (centres undefined)?
beta cell repl: -5.8; T cruzi inh: 64.9*; Rev-erbA mod: 0.4; hiPSC survival: 20.6*; PG9 Ab binder: -3.4

How did Cc1cc(Cl)n2c(nc3cc(F)c(F)cc32)c1C#N do in these assays?
T cruzi inh: 79.0*; Rev-erbA mod: -0.4; hiPSC survival: 4.3; H9c2 TAG inh: 88.3; PG9 Ab binder: 1.1

What do the screens show for `CN(C)CCCN(C(=O)c1ccco1)c1nc2c(F)cc(F)cc2s1`?
beta cell repl: -0.9; T cruzi inh: 57.1*; Rev-erbA mod: 1.5; hiPSC survival: -0.9; H9c2 TAG inh: 17.7; PG9 Ab binder: -1.2

Results for c1ccc(-c2csc(Nc3nc(N4CCOCC4)nc(N4CCOCC4)n3)n2)cc1 ?
beta cell repl: -1.2; T cruzi inh: 60.9*; Rev-erbA mod: -3.5; hiPSC survival: -1.7; PG9 Ab binder: -0.4

Results for Cc1ccc(-n2nc(C)c3c(C)c(CCC(=O)NCC4CCCO4)c(=O)n(C)c32)cc1 (centres undefined) ?
beta cell repl: -0.7; T cruzi inh: 63.4*; Rev-erbA mod: 16.2; hiPSC survival: -0.3; PG9 Ab binder: -0.2

Results for CN1CCc2c(sc(N)c2C(=O)O)C1 ?
beta cell repl: -3.1; T cruzi inh: -1.9; Rev-erbA mod: -0.5; hiPSC survival: -0.6; PG9 Ab binder: -0.7

What do the screens show for `N#Cc1ccc(NC(=O)Nc2ccc(Cl)cc2)cc1`?
beta cell repl: -3.8; T cruzi inh: 71.4*; Rev-erbA mod: -4.7; hiPSC survival: 1.1; H9c2 TAG inh: -44.1; PG9 Ab binder: -2.2

What do the screens show for `COC(=O)C1=CN(Cc2ccc(OC)c(OC)c2)C=C(C(=O)OC)C1c1cccc(F)c1`?
beta cell repl: -1.3; T cruzi inh: 63.4*; Rev-erbA mod: -0.6; hiPSC survival: 1.6; H9c2 TAG inh: 10.9; PG9 Ab binder: 1.5

How did O=C(N/N=C(\Cc1ncc[nH]1)c1ccccc1)c1ccccc1 do in these assays?
beta cell repl: -4.1; T cruzi inh: 73.5*; Rev-erbA mod: -4.2; PG9 Ab binder: 0.4

How did CCn1ncc(CN2CCCC(CNC(=O)c3ccc(F)cc3)C2)c1C (centres undefined) do in these assays?
beta cell repl: 2.6; T cruzi inh: 73.4*; Rev-erbA mod: -1.8; hiPSC survival: -0.3; H9c2 TAG inh: 8.7; PG9 Ab binder: -1.1

Results for CCOC(=O)c1c(NC(=O)CN(CC)CC)sc2c1CCN(C(=O)OCC)C2 ?
beta cell repl: -1.1; T cruzi inh: 30.9; Rev-erbA mod: -1.7; hiPSC survival: 4.1; PG9 Ab binder: -1.8

How did COc1ccc(-c2cccc(C(=O)N3CCOCC3)c2)cc1 do in these assays?
beta cell repl: 0.0; T cruzi inh: 9.3; Rev-erbA mod: -2.9; hiPSC survival: 0.4; PG9 Ab binder: -2.7

Results for C#CCN(C(=O)c1cc(COc2ccc(C)c(C)c2)on1)C1CCCCC1 ?
beta cell repl: -5.6; T cruzi inh: 20.3; Rev-erbA mod: -4.5; hiPSC survival: 0.4; H9c2 TAG inh: -10.8; PG9 Ab binder: -2.3

Results for COCCNC(=O)c1nn2c(C(F)(F)F)cc(-c3ccccc3)nc2c1Br ?
Rev-erbA mod: -4.0; hiPSC survival: 2.8; H9c2 TAG inh: 3.7; PG9 Ab binder: 1.3
